Experimental data published in ChEMBL document CHEMBL4052683, “The discovery of benzoxazine sulfonamide inhibitors of NaV1.7: Tools that bridge efficacy and target engagement” (Bioorg Med Chem Lett, 2017).

Key:
[1] = test system: Mus musculus; assay: Anti-pruritic activity in C57BL/6 mouse model of histamine-induced pruritus assessed as reduction in histamine-induced scratching at 60 mg/kg, po dosed 120 mins before test; format: functional
Method in brief: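 Male C57BL/6 mice got 30, 60 or 100 mg/kg PO in 30% hydroxypropyl β-cyclodextrin, pH 10.0, 120 min before the test. Histamine (8.15mM) was given intradermally to the nape of the neck just before testing, and scratch bouts were counted over 0–30 min. Diphenhydramine 30 mg/kg PO in water, 90 min before, served as control. Unbound plasma concentrations were measured.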

[2] = Ratio of unbound plasma concentration in Sprague-Dawley rat model of formalin-induced nociception behavior at 100 mg/kg, po to IC50 for rat Nav1.7 by whole cell voltage clamp method
Method in brief: (§1)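 Total phase II formalin-induced flinches were scored. Unbound plasma concentration was determined at each dose and related to the rat NaV1.7 IC50.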

[3] = Clearance in pooled human liver microsomes at 1 uM in presence of NADPH by LC-MS/MS method; format: ADME, microsome; settings: read-out: CLH
[4] = AUC (infinity) in rat at 0.5 mg/kg, iv by LC-MS/MS method; format: ADME, organism-based; set-up: dose 0.5 mg/kg, time infinity, route intravenous; settings: in vivo
Method in brief: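 Male rats got 0.5 mg/kg IV as a DMSO solution. Unbound clearance was taken as rat clearance divided by the unbound fraction from equilibrium dialysis.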

[5] = test system: Plasma; assay: Unbound plasma concentration in Sprague-Dawley rat model of formalin-induced nociception behavior at 10 mg/kg, po; format: ADME, organism-based; settings: in vivo; method in brief: as §1
[6] = test system: Plasma; assay: Unbound plasma concentration in C57BL/6 mouse model of histamine-induced pruritus at 60 mg/kg, po; format: ADME, organism-based; settings: in vivo
Method in brief: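 The formalin arm received 2% formalin subcutaneously into the dorsal hind paw, and total phase II licking and lifting was scored. The pruritus arm was dosed 120 min before histamine (8.15mM, intradermal, nape of neck), and scratch bouts were counted over 0-30 min. Unbound plasma concentration was determined at each dose.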

N#Cc1cc(C(F)(F)F)ccc1N1CCOc2cc(S(=O)(=O)Nc3nccs3)c(F)cc21
MPE [1]: 71%
Ratio [2]: 3.6
microsomal CLint at 1 µM [3]: < 14 µL/min/mg
AUC(0-inf) [4]: 1.8 µM·h
Cp(f) [5]: 27 nM
Cp(f) [6]: 660 nM
